Series [1] can be described thus: Toxicity against human SF268 cells assessed as growth inhibition by broth microdilution method. Type of series: cell-based, SF-268. The essentials: (§1)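 Cells grown in RPMI-1640 with 2mM L-glutamine and 10% FBS at 37°C, 5% CO₂. Seeded at 5,000 cells/well and exposed to compounds in half-log serial dilution, 316μM–10nM (100μM–10nM when the DMSO stock was used), for 4 days. Read-out by MTT, absorbance at 600nm. IC₅₀ fitted to a rectangular hyperbola with Imax fixed at 100%.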
For orientation: Dilution methods test growth across graded concentrations, often in twofold steps.

Series [2] relates to Human immunodeficiency virus 1. The series is described as follows: Inhibition of the ATP-mediated HIV1 reverse transcriptase D67N/K70R/T215F/K219Q mutant catalyzed DNA synthesis.
The nature of series [3]: Toxicity against human NCI-H460 cells assessed as growth inhibition by broth microdilution method. Type of series: cell-based. The essentials: as §1
Series [4] can be described thus: Inhibition of the ATP-mediated HIV1 reverse transcriptase D67N/K70R/T215F/K219Q mutant catalyzed 3'-azido, 3'-deoxythymidine excision from AZT-terminated DNA primers. The arrangement: species or system Human immunodeficiency virus 1. The gist of the method: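 TAM-RT incubated with 5′-³²P-labeled 57/19 heteropolymeric DNA T/P whose 20 nt primer was chain-terminated with AZTMP (RT:T/P 4:1), in 50 mM Tris-HCl pH 8.0, 50 mM KCl, with or without varying bisphosphonate. Started with 10 mM MgCl₂ + 3.0 mM ATP, inorganic pyrophosphatase included. Timed aliquots quenched in formamide/EDTA dye. 20 nt and 19 nt excision product resolved on denaturing gel, quantified by phosphorimaging; IC₅₀.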

A short description of series [5]: Toxicity against human MCF7 cells assessed as growth inhibition by broth microdilution method. The format is cell-based. The essentials:
as §1

Activity calls are given as the source filed them. The calls are words filed in the database; no cut-off is given here.

One may read the IC50 as the concentration at which inhibition is half-maximal. A word on the pIC50: it is the negative decadic logarithm of the IC50, by convention in mol/L. Lower therefore signals a large IC50.

For the molecule `COCc1cccc(NC(P(=O)(O)O)P(=O)(O)O)c1`, the IC50 is greater than 300 µM in series [1], greater than 300 µM in series [3], 9.5 µM in series [4] and greater than 300 µM in series [5]. The result in series [2] was inactive. This molecule also registered a negative logarithm of the IC50 (pIC50) in series [4] of 5.
Regarding `COc1cccc(CC(O)(P(=O)(O)O)P(=O)(O)O)c1`, the 50% inhibitory concentration (IC50) in series [1] is greater than 300 µM; in series [3], greater than 300 µM; in series [4] it was 5.4 µM; in series [5], greater than 300 µM. Besides, the outcome in series [2] was inactive. Further, in series [4], the negative logarithm of the IC50 (pIC50) worked out at 5.3.
As for `O=P(O)(O)C(O)(Cc1cccc(-c2ccc(Cl)cc2)c1)P(=O)(O)O`, the IC50 in series [1] turned out to be 48 µM; in series [3], 39 µM; in series [4], 0.9 µM; in series [5], 41 µM. For the same molecule, in series [2], the outcome was inactive. For the same molecule, the pIC50 in series [4] is given as 6.1.
In series [4], `O=P(O)(O)C(Nc1ccc(-c2ccccc2)cc1)P(=O)(O)O` gave a 50% inhibitory concentration (IC50) of 302 µM and a pIC50 of 3.5.
As to `O=P(O)(O)C(O)(Cc1ccc(Cl)c(Cl)c1)P(=O)(O)O`, the IC50 amounted to 208 µM in series [1], 241 µM in series [3], 0.5 µM in series [4] and 213 µM in series [5]. Also, the outcome in series [2] was inactive. The molecule also gave a negative logarithm of the IC50 (pIC50) in series [4] of 6.3.
On to `O=P(O)(O)C(Nc1cccc(-c2ccc(F)c(F)c2)c1)P(=O)(O)O`, for which the IC50 in series [1] is greater than 300 µM; in series [3], greater than 300 µM; in series [4], 2.1 µM; in series [5] it was greater than 300 µM. Besides, the outcome in series [2] was inactive. The molecule further displayed a pIC50 in series [4] of 5.7.
In the case of `COc1ccc(-c2cccc(CC(O)(P(=O)(O)O)P(=O)(O)O)c2)cc1`, the concentration for half-maximal inhibition (IC50) in series [1] turned out to be 139 µM; in series [3], 118 µM; in series [4], 2.4 µM; in series [5], 128 µM. In addition, the result in series [2] was inactive. Besides, the negative logarithm of the IC50 (pIC50) in series [4] is on record as 5.6.
As to `O=P(O)(O)C(O)(Cc1cccc2ccccc12)P(=O)(O)O`, the IC50 in series [1] amounted to 225 µM; in series [3] it was 248 µM; in series [4], 1.3 µM; in series [5], 259 µM. In addition, in series [2], the outcome was inactive. The same molecule came in with a pIC50 in series [4] of 5.9.
With `O=P(O)(O)C(Nc1ccc(Cc2ccccc2)cc1)P(=O)(O)O`, the IC50 in series [1] was greater than 100 µM; in series [3], greater than 100 µM; in series [4], 3.5 µM; in series [5] it was greater than 100 µM. In addition, in series [2], the outcome was inactive. Further, in series [4], the negative-log IC50 (pIC50) is 5.5.
For the molecule `COc1ccc(-c2ccc(CC(O)(P(=O)(O)O)P(=O)(O)O)cc2)cc1`, in series [2], the outcome was inactive. In series [4], this molecule returned a 50% inhibitory concentration (IC50) of 5.2 µM and a pIC50 of 5.3.
In the case of `O=P(O)(O)C(CNc1cccc(-c2ccccc2)c1)P(=O)(O)O`, the IC50 in series [1] is greater than 300 µM; in series [3], greater than 300 µM; in series [4], 11.2 µM; in series [5], greater than 300 µM. For the same molecule, in series [2], the result was inactive. The same molecule had a negative logarithm of the IC50 (pIC50) in series [4] of 5.
For `O=P(O)(O)C(Nc1cccc(CO)c1)P(=O)(O)O`, the half-maximal inhibitory concentration (IC50) in series [1] was greater than 300 µM; in series [3] it was greater than 300 µM; in series [4] it was 7.9 µM; in series [5], greater than 300 µM. Also, the outcome in series [2] was inactive. For the same molecule, in series [4], the negative-log IC50 (pIC50) is on record as 5.1.
Consider `O=P(O)(O)C(Nc1cccc(-c2ccc(F)cc2F)c1)P(=O)(O)O`, for which the concentration for half-maximal inhibition (IC50) was greater than 300 µM in series [1], greater than 300 µM in series [3], 3.9 µM in series [4] and greater than 300 µM in series [5]. For the same molecule, the result in series [2] was inactive. The pIC50 in series [4] is given as 5.4.
For `Nc1ccccc1CC(O)(P(=O)(O)O)P(=O)(O)O`, the IC50 stood at 186 µM in series [1], 187 µM in series [3], 38 µM in series [4] and 205 µM in series [5]. The outcome in series [2] was inactive. For the same molecule, the pIC50 in series [4] was 4.4.
Take `NCCCCCC(O)(P(=O)(O)O)P(=O)(O)O` [NERIDRONIC ACID]: in series [4], it took 302 µM to reach half-maximal inhibition (IC50) and the pIC50 came to 3.5.
Regarding `O=P(O)(O)C(O)(Cc1ccc(-c2ccc(Cl)cc2)cc1)P(=O)(O)O`, the concentration for half-maximal inhibition (IC50) in series [1] is greater than 100 µM; in series [3] it was greater than 100 µM; in series [4], 3.9 µM; in series [5], greater than 100 µM. The result in series [2] was inactive. In series [4], this molecule registered a pIC50 of 5.4.
For the molecule `O=P(O)(O)C(Nc1cccc(-c2ccccc2)c1)P(=O)(O)O`, the IC50 was 269 µM in series [1], 253 µM in series [3], 3.2 µM in series [4] and 289 µM in series [5]. Further, the result in series [2] was inactive. The negative logarithm of the IC50 (pIC50) in series [4] came out at 5.5.
With `O=P(O)(O)C(O)(Cc1cccc(-c2ccc(F)c(F)c2)c1)P(=O)(O)O`, the half-inhibitory concentration (IC50) in series [1] was found to be 236 µM; in series [3], 253 µM; in series [4], 1 µM; in series [5], 225 µM. Further, the result in series [2] was inactive. The molecule further returned a pIC50 in series [4] of 6.
In the case of `CN(C)c1ccccc1CC(O)(P(=O)(O)O)P(=O)(O)O`, the 50% inhibitory concentration (IC50) in series [1] was greater than 300 µM; in series [3], greater than 300 µM; in series [4], 51.3 µM; in series [5] it was greater than 300 µM. Moreover, in series [2], the outcome was inactive. In series [4], this molecule gave a pIC50 of 4.3.
`O=P(O)(O)C(O)(Cc1ccc(-c2ccc(F)cc2)cc1)P(=O)(O)O`: the IC50 was greater than 300 µM in series [1], greater than 300 µM in series [3], 2.9 µM in series [4] and greater than 300 µM in series [5]. In addition, the result in series [2] was inactive. Moreover, in series [4], the pIC50 is on record as 5.5.
On to `O=P(O)(O)C(O)(Cc1cccc(Oc2ccccc2)c1)P(=O)(O)O`, for which the IC50 in series [1] was found to be 176 µM; in series [3] it was 212 µM; in series [4], 3.3 µM; in series [5], 188 µM. For the same molecule, the result in series [2] was inactive. In addition, the negative logarithm of the IC50 (pIC50) in series [4] was determined as 5.5.
In the case of `O=P(O)(O)C(Nc1cccc(-c2cc(F)cc(F)c2)c1)P(=O)(O)O`, the IC50 was greater than 100 µM in series [1], greater than 100 µM in series [3], 2.2 µM in series [4] and greater than 100 µM in series [5]. Also, in series [2], the outcome was inactive. The same molecule displayed a pIC50 in series [4] of 5.7.
In series [4], `CCCCCCCCC(O)(P(=O)(O)O)P(=O)(O)O` came in with an IC50 of 302 µM and a negative-log IC50 (pIC50) of 3.5.
The like results for `CCCCCCCCCC(O)(P(=O)(O)O)P(=O)(O)O` were, in that order, 302 µM and 3.5.
In the case of `O=P(O)(O)C(Nc1cccc(Br)c1)P(=O)(O)O`, the IC50 in series [1] was greater than 300 µM; in series [3], greater than 300 µM; in series [4], 1 µM; in series [5], greater than 300 µM. For the same molecule, the result in series [2] was inactive. For the same molecule, in series [4], the negative-log IC50 (pIC50) is on record as 6.
In series [4], `CCCCCCCCCCCC(O)(P(=O)(O)O)P(=O)(O)O` displayed a concentration for half-maximal inhibition (IC50) of 302 µM and a negative logarithm of the IC50 (pIC50) of 3.5.
For `CCCCCCCc1ccc(NC(P(=O)(O)O)P(=O)(O)O)cc1`, in that order: 302 µM and 3.5.
The like results for `O=P(O)(O)C(O)(Cc1ccccc1)P(=O)(O)O` were, in that order, 302 µM and 3.5.
`O=P(O)(O)C(O)(Cc1cccc(-c2cc(F)ccc2F)c1)P(=O)(O)O`: the concentration for half-maximal inhibition (IC50) in series [1] came to 122 µM; in series [3], 141 µM; in series [4], 1.5 µM; in series [5] it was 165 µM. The result in series [2] was inactive. Moreover, the pIC50 in series [4] turned out to be 5.8.
In series [4], `CN(CCCc1ccccc1)CCC(O)(P(=O)(O)O)P(=O)(O)O` yielded a 50% inhibitory concentration (IC50) of 302 µM and a pIC50 of 3.5.
On to `O=P(O)(O)C(CNc1ccc(-c2ccccc2)cc1)P(=O)(O)O`, for which the half-inhibitory concentration (IC50) is 95 µM in series [1], 95 µM in series [3], 4.6 µM in series [4] and 84 µM in series [5]. Also, in series [2], the result was inactive. Besides, the pIC50 in series [4] was 5.3.
For the molecule `O=P(O)(O)C(O)(C[n+]1ccccc1)P(=O)(O)O`, in series [4], the midpoint of inhibition, the IC50, lay at 302 µM and the pIC50 is reported as 3.5.
Take `Cc1ccc(NC(P(=O)(O)O)P(=O)(O)O)cc1-c1ccccc1`: the concentration for half-maximal inhibition (IC50) was 297 µM in series [1], 301 µM in series [3], 5 µM in series [4] and 296 µM in series [5]. In series [2], the result was inactive. In series [4], this molecule gave a pIC50 of 5.3.
For the molecule `O=P(O)(O)C(O)(Cc1cccc(-c2ccc(F)cc2)c1)P(=O)(O)O`, the concentration for half-maximal inhibition (IC50) worked out at 224 µM in series [1], 175 µM in series [3], 1.9 µM in series [4] and 173 µM in series [5]. Besides, the result in series [2] was inactive. For the same molecule, the negative logarithm of the IC50 (pIC50) in series [4] stood at 5.7.
With `CCCCCCc1ccc(NC(P(=O)(O)O)P(=O)(O)O)cc1`, in series [4], the IC50 is 302 µM and the pIC50 is recorded as 3.5.

Values taken from ChEMBL document CHEMBL1141713, “Bisphosphonate inhibitors of ATP-mediated HIV-1 reverse transcriptase catalyzed excision of chain-terminating 3'-azido, 3'-deoxythymidine: a QSAR investigation” (Bioorg Med Chem, 2008).
